According to ChEMBL document CHEMBL3351600, “Sulfur, selenium and tellurium pseudopeptides: synthesis and biological evaluation” (Bioorg Med Chem, 2014):

Assays:
TK-10 = assay: Growth inhibition of human TK10 cells after 48 hrs; assay type: functional; settings: TK-10, 48 h; for TGI: read-out: pTGI (converted)
Procedure, shortened: (§1)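 Run by the NCI 58-cell-line screen under its standard cytotoxicity protocol. Compounds were first tested at a single dose, then at five doses. Cells were exposed to compound for 48 h.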

MDA-MB-231 = assay: Growth inhibition of human MDA-MB-231 cells after 48 hrs; assay type: functional; settings: MDA-MB-231, 48 h; for TGI: read-out: pTGI (converted)
Procedure, shortened: (§2)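 NCI-60 human tumour cell line panel screen run at the US National Cancer Institute under its standard cytotoxicity protocol. It covers leukaemia, NSCLC, colon, CNS, melanoma, ovarian, renal, prostate and breast lines. An initial single-dose test was followed by five-dose testing with 48 h compound exposure.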

[1] = Growth inhibition of human Hs 578T cells after 48 hrs; assay type: functional; settings: for TGI: read-out: pTGI (converted); procedure, shortened: as §2
SR = assay: Growth inhibition of human SR cells after 48 hrs; assay type: functional; settings: for TGI: read-out: pTGI (converted); procedure, shortened: as §1
A-431 = assay: Reduction in ROS in human A431 cells assessed as decrease in hydrogen peroxide level at 0.1 to 10 ng/ml after 1 hr by DCHFA assay; assay type: functional, cell-based
Procedure, shortened: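 A-431 cells were seeded at 10^5 per well and exposed to a range of compound concentrations for 1 h. They were then loaded with DCHFA probe for 30 min in the dark. Fluorescence was read immediately at ex/em 485/528 nm and expressed as arbitrary units per 10^5 cells.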

[2] = Lipophilicity, log K of the compound by HPLC analysis
HOP-62 = assay: Growth inhibition of human HOP62 cells after 48 hrs; assay type: functional; settings: HOP-62, 48 h; for CC50: read-out: pLC50 (the source's name) (converted); for TGI: read-out: pTGI (converted); procedure, shortened: as §2
[3] = Growth inhibition of human COLO205 cells after 48 hrs; assay type: functional; settings: COLO 205, 48 h; for CC50: read-out: pLC50 (the source's name) (converted); for TGI: read-out: pTGI (converted); procedure, shortened: as §2
HT-29 = assay: Growth inhibition of human HT-29 cells after 48 hrs; assay type: functional; settings: HT-29, 48 h; for CC50: read-out: pLC50 (the source's name) (converted); for TGI: read-out: pTGI (converted); procedure, shortened: as §2
U-251 = assay: Growth inhibition of human U251 cells after 48 hrs; assay type: functional; settings: U-251, 48 h; for CC50: read-out: pLC50 (the source's name) (converted); for TGI: read-out: pTGI (converted); procedure, shortened: as §1
Malme-3M = assay: Growth inhibition of human MALME-3M cells after 48 hrs; assay type: functional; settings: for CC50: read-out: pLC50 (the source's name) (converted); for TGI: read-out: pTGI (converted); procedure, shortened: as §2
MCF7 [4] = assay: Cell cycle arrest in human MCF7 cells assessed as accumulation at G0/G1 phase after 30 mins by propidium iodide staining-based flow cytometric analysis; assay type: functional
Procedure, shortened: (§3)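 MCF-7 cells (10^6) were treated with compounds for 24 h alongside a methanol vehicle control. They were fixed in cold 70% methanol at 4 °C for one day, washed in PBS and permeabilised with 0.1% saponin in PBS. They were then stained with propidium iodide plus RNase (1 mg/ml) for 30 min, and DNA-content distribution was read by FACScan flow cytometry.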

MCF7 [5] = assay: Cell cycle arrest in human MCF7 cells assessed as accumulation at S phase […] by propidium iodide staining-based flow cytometric analysis; assay type: functional
MCF7 [6] = assay: Cell cycle arrest in human MCF7 cells assessed as accumulation at G2/M phase after 30 mins by propidium iodide staining-based flow cytometric analysis; assay type: functional; procedure, shortened: as §3
CCRF-CEM = assay: Growth inhibition of human CCRF-CEM cells after 48 hrs; assay type: functional; settings: for CC50: read-out: pLC50 (the source's name) (converted); for TGI: read-out: pTGI (converted); procedure, shortened: as §2

Row | SMILES | GI50 (TK-10) | LC50 (TK-10) | TGI (TK-10) | GI50 (MDA-MB-231) | TGI (MDA-MB-231) | LC50 [1] | log K [2] | GI50 (HOP-62) | CC50 (HOP-62) | TGI (HOP-62) | GI50 [3] | CC50 [3] | TGI [3] | GI50 (HT-29) | CC50 (HT-29) | TGI (HT-29) | CC50 (U-251) | GI50 (Malme-3M) | CC50 (Malme-3M) | TGI (Malme-3M) | other results
1 | COc1ccc(N(CC(=O)NCCC[Te]c2ccccc2)C(=O)CNC(=O)OC(C)(C)C)cc1 | 3.89 µM | 100 µM | 10.7 µM | 1.91 µM | 3.89 µM | > 100 µM | 0.05 | 2.19 µM | 11 µM | 4.68 µM | 2 µM | 7.24 µM | 3.8 µM | 3.8 µM | > 100 µM | 13.8 µM | 49 µM | 15.8 µM | 69.2 µM | 33.1 µM | GI50 [1]: 2.75 µM; TGI [1]: 7.24 µM; GI50 (SR): 1.66 µM; LC50 (SR): > 100 µM; TGI (SR): 7.76 µM; Activity (A-431): Dose-dependent effect; GI50 (U-251): 2.4 µM; TGI (U-251): 6.46 µM
2 | COc1ccc(N(CC(=O)NCCC[Te]c2ccccc2)C(=O)c2ccccc2)cc1 | 3.89 µM | 69.2 µM | 11.5 µM | 2.63 µM | 4.79 µM | > 100 µM | -0.65 | 2.4 µM | 18.2 µM | 5.37 µM | 2.57 µM | > 100 µM | 6.03 µM | 3.8 µM | > 100 µM | > 100 µM | 74.1 µM | 16.6 µM | 72.4 µM | 34.7 µM | LC50 (MDA-MB-231): > 100 µM; GI50 (SR): 2.82 µM; LC50 (SR): > 100 µM; TGI (SR): 10 µM; Activity (MCF7 [4]): 85.01%; Activity (MCF7 [5]): 6.19%; Activity (MCF7 [6]): 8.8%; Activity (A-431): Dose-dependent effect; GI50 (U-251): 2.82 µM; TGI (U-251): 9.33 µM
3 | CC1=C(SCCC(=O)OCC(=O)NCCC[Te]c2ccccc2)C(=O)c2ccccc2C1=O | 3.8 µM | 38 µM | 12.9 µM | 1.86 µM | 4.27 µM | > 100 µM | -0.56 | 1.91 µM | 23.4 µM | 5.5 µM | 1.91 µM | 8.91 µM | 4.17 µM | 3.31 µM | > 100 µM | 11 µM | 45.7 µM | 2.19 µM | 25.7 µM | 6.03 µM | LC50 (MDA-MB-231): 9.55 µM; GI50 [1]: 2.82 µM; TGI [1]: > 100 µM; GI50 (CCRF-CEM): 2.4 µM; CC50 (CCRF-CEM): > 100 µM; TGI (CCRF-CEM): 18.6 µM; GI50 (U-251): 3.16 µM; TGI (U-251): 11.5 µM
4 | COc1ccc(N(CC(=O)NCCC[Te]c2ccccc2)C(=O)CCSC2=C(C)C(=O)c3ccccc3C2=O)cc1 | 2.82 µM | 28.8 µM | 6.92 µM | 1.23 µM | 3.89 µM | > 100 µM | -0.54 | 0.339 µM | 3.8 µM | 1 µM | 1.86 µM | 6.61 µM | 3.47 µM | 1.62 µM | 50.1 µM | 4.9 µM | > 100 µM | 2.24 µM | 8.32 µM | 4.37 µM | LC50 (MDA-MB-231): 14.8 µM; GI50 [1]: 1.78 µM; Activity (MCF7 [4]): 88.62%; Activity (MCF7 [5]): 5.55%; Activity (MCF7 [6]): 5.84%; GI50 (CCRF-CEM): 0.417 µM; CC50 (CCRF-CEM): > 100 µM; TGI (CCRF-CEM): 2.51 µM
